Data published in ChEMBL document CHEMBL1149549, “Orally active antimalarials: synthesis and bioevaluation of a new series of steroid-based 1,2,4-trioxanes against multi-drug resistant malaria in mice” (Bioorg Med Chem Lett, 2007).

Tests used:
[1] = tested on: Plasmodium yoelii; experiment: Antimalarial activity as reduced parasitaemia (%) against multidrug-resistant Plasmodium yoelii infected Swiss mice (Mus musculus) at 96 mg/kg peroral dose after 4 days; format: functional; design: scale not given: the % may be the effect or the level left; conditions: route oral
Outline: (§1)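 Colony-bred Swiss mice (25 ± 1 g) inoculated with 1×10^6 parasitized RBC on day 0, five per dose group. Dosed orally in groundnut oil (0.1 ml), days 0–3, as two divided doses daily. Parasitaemia read from thin blood smears. Day-4 suppression = [(C−T)/C]×100 against the control group; 100% means parasites below the detection limit. β-Arteether was the positive control.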

[2] = tested on: Mus musculus; experiment: Survival of multidrug-resistant Plasmodium yoelii infected Swiss mice (Mus musculus) at 96 mg/kg, perorally after 28 days; format: ADME, organism-based; design: dose 96 mg/kg, route oral; conditions: in vivo, po, 672 h
Outline: (§2)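 Swiss mice (25 ± 1 g) infected on day 0 with 1×10^6 parasitized RBC, five per dose. Given the drug orally in groundnut oil (0.1 ml), split into two daily doses on days 0–3. Parasitaemia followed by thin blood smears from day 4 to 28. Mice surviving beyond day 28 were scored as protected, expressed as the percent of treated mice. β-Arteether was the positive control.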

[3] = tested on: Plasmodium yoelii; experiment: Antimalarial activity as reduced parasitaemia (%) against multidrug-resistant Plasmodium yoelii infected Swiss mice (Mus musculus) at 48 mg/kg peroral dose after 4 days; format: functional; design: scale not given: the % may be the effect or the level left; conditions: route oral; outline: as §1
[4] = tested on: Mus musculus; experiment: Survival of multidrug-resistant Plasmodium yoelii infected Swiss mice (Mus musculus) at 48 mg/kg, perorally after 28 days; format: ADME, organism-based; design: dose 48 mg/kg, route oral; conditions: in vivo, po, 672 h; outline: as §2
[5] = tested on: Plasmodium yoelii; experiment: Antimalarial activity as reduced parasitaemia (%) against multidrug-resistant Plasmodium yoelii infected Swiss mice (Mus musculus) at 24 mg/kg peroral dose after 4 days; format: functional; design: scale not given: the % may be the effect or the level left; conditions: route oral

## C=C(c1ccc(C)cc1)C1COC2(CC[C@@]3(C)C(CC[C@H]4[C@@H]5CC[C@H]([C@H](C)CCCC(C)C)[C@@]5(C)CC[C@@H]43)C2)OO1 (stereo partly specified)
[1]
  Activity: 27.4%
[2]
  Activity: Not Active

## C=C(c1ccc(OC)cc1)C1COC2(CC[C@@]3(C)C(CC[C@H]4[C@@H]5CC[C@H](C(C)=O)[C@@]5(C)CC[C@@H]43)C2)OO1 (stereo partly specified)
[1]
  Activity: 100%
[2]
  Activity: Active
[3]
  Activity: 100%

## C=C(c1ccc(C)cc1)C1COC2(CC[C@@]3(C)C(CC[C@H]4[C@@H]5CC[C@H](C(C)=O)[C@@]5(C)CC[C@@H]43)C2)OO1 (stereo partly specified)
[1]
  Activity: 100%
[3]
  Activity: 100%

## C=C(c1ccc(Br)cc1)C1COC2(CC[C@@]3(C)C(CC[C@H]4[C@@H]5CC[C@H](C(C)=O)[C@@]5(C)CC[C@@H]43)C2)OO1 (stereo partly specified)
[1]
  Activity: 100%
[3]
  Activity: 100%

## C=C(c1ccc(F)cc1)C1COC2(CC[C@@]3(C)C(CC[C@@H]4[C@@H]3CC[C@@]3(C)[C@H]4OCC34CC[C@@H](C)CO4)C2)OO1 (stereo partly specified)
[1]
  Activity: 45.1%
[2]
  Activity: Not Active

## C=C(c1ccc(Br)cc1)C1COC2(CC[C@@]3(C)C(CC[C@H]4[C@@H]5CC[C@H]([C@H](C)CCCC(C)C)[C@@]5(C)CC[C@@H]43)C2)OO1 (stereo partly specified)
[1]
  Activity: 26.1%
[2]
  Activity: Not Active

## C=C(c1ccccc1)C1COC2(CC[C@@]3(C)C(CC[C@H]4[C@@H]5CC[C@H](C(C)=O)[C@@]5(C)CC[C@@H]43)C2)OO1 (stereo partly specified)
[1]
  Activity: 100%
[3]
  Activity: 100%

## C=C(c1ccc(OC)cc1)C1COC2(CC[C@@]3(C)C(CC[C@@H]4[C@@H]3CC[C@@]3(C)[C@H]4OCC34CC[C@@H](C)CO4)C2)OO1 (stereo partly specified)
[1]
  Activity: 36.1%
[2]
  Activity: Not Active

## C=C(c1ccc(C)cc1)C1COC2(CC[C@@]3(C)C(CC[C@@H]4[C@@H]3CC[C@@]3(C)[C@H]4OCC34CC[C@@H](C)CO4)C2)OO1 (stereo partly specified)
[1]
  Activity: 50.7%
[2]
  Activity: Not Active

## CCO[C@H]1O[C@@H]2O[C@@]3(C)CC[C@H]4[C@H](C)CC[C@@H]([C@H]1C)[C@@]24OO3 [ARTEMOTIL]
[4]
  Activity: Active
[5]
  Activity: 100%
[3]
  Activity: 100%

## C=C(c1ccc(Cl)cc1)C1COC2(CC[C@@]3(C)C(CC[C@H]4[C@@H]5CC[C@H](C(C)=O)[C@@]5(C)CC[C@@H]43)C2)OO1 (stereo partly specified)
[1]
  Activity: 100%
[3]
  Activity: 100%

## C=C(c1ccc(Cl)cc1)C1COC2(CC[C@@]3(C)C(CC[C@H]4[C@@H]5CC[C@H]([C@H](C)CCCC(C)C)[C@@]5(C)CC[C@@H]43)C2)OO1 (stereo partly specified)
[1]
  Activity: 43.4%
[2]
  Activity: Not Active

## C=C(c1ccc(OC)cc1)C1COC2(CC[C@@]3(C)C(CC[C@H]4[C@@H]5CC[C@H]([C@H](C)CCCC(C)C)[C@@]5(C)CC[C@@H]43)C2)OO1 (stereo partly specified)
[1]
  Activity: 53.5%
[2]
  Activity: Not Active

## C=C(c1ccc(F)cc1)C1COC2(CC[C@@]3(C)C(CC[C@H]4[C@@H]5CC[C@H]([C@H](C)CCCC(C)C)[C@@]5(C)CC[C@@H]43)C2)OO1 (stereo partly specified)
[1]
  Activity: 14.8%
[2]
  Activity: Not Active

## C=C(c1ccc(Cl)cc1)C1COC2(CC[C@@]3(C)C(CC[C@@H]4[C@@H]3CC[C@@]3(C)[C@H]4OCC34CC[C@@H](C)CO4)C2)OO1 (stereo partly specified)
[1]
  Activity: 71.7%
[2]
  Activity: Not Active

## C=C(c1ccccc1)C1COC2(CC[C@@]3(C)C(CC[C@@H]4[C@@H]3CC[C@]3(C)C([C@H](C)CCCC(C)C)CC[C@@H]43)C2)OO1 (stereo partly specified)
[1]
  Activity: 73%
[2]
  Activity: Not Active

## C=C(c1ccc(F)cc1)C1COC2(CC[C@@]3(C)C(CC[C@H]4[C@@H]5CC[C@H](C(C)=O)[C@@]5(C)CC[C@@H]43)C2)OO1 (stereo partly specified)
[1]
  Activity: 100%
[3]
  Activity: 100%
